Screens (PubChem)
Compounds with a hit are over-represented: about 2.4% of the library has one in this group of screens.
TMEM16A inh: mouse TMEM16A channel inhibition, primary screen; HEK293 TMEM16A/YFP iodide influx fluorescence, ionomycin; normalized B-score (activity score, 25-100; higher = stronger inhibition) at 10 µM; hit rate 1.2% among 310,000;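 active = ratio plate-corrected score three or more library SD toward inhibition, starting fluorescence score within five deviations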;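 note: score derived from kinetic fluorescence span divided by baseline fluorescence per well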
Apaf1 inhib: human Apaf-1 inhibition | O14727 | inhibition, % at 20 µM | reconstituted apoptosome caspase-3 activity, DEVD-Rh110 fluorescence | hit rate 0.71% among 330,000; active = inhibition of at least 40% at 20 µM;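 note: plate controls were DMSO wells for no effect and DEVD-CHO caspase inhibitor wells for full effect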
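System – cell-free apoptosome with Apaf-1, procaspase-3 and caspase-9 · Buffer or medium – pH 7.5 Hepes buffer with CHAPS, BSA, DTT · Also added – cytochrome c with DEVD-Rh110 · Times – 30 min compound preincubation, 50 min activation, room temperature · Technique – Rh110 fluorescence intensity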
DNA FID counter: displaces DNA intercalator in HCV helicase counter-screen | hit rate 0.17% among 290,000 | DNA fluorescent intercalator displacement, fluorescence | AID 1845 | inhibition, % at 7.9 µM; in the data active = inhibition above about 37%;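 note: 0% = vehicle and 100% = reference compound; higher means more ethidium bromide displaced from hairpin DNA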
UBC13 inh: human UBC13 polyubiquitination inhibition | hit rate 0.47% among 330,000 | P61088 | UBC13 polyubiquitin chain formation, TR-FRET | inhibition, % at 20 µM; in the data active = inhibition above about 45%, passing the limit was not always enough
ANO1 activ: activators or potentiators of mouse TMEM16A chloride channel; Q8BHY3; HEK293 TMEM16A/YFP-H148Q/I152L, iodide quench fluorescence; hits give low values; B-score at 10 µM; hit rate 0.3% among 340,000;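 active = fluorescence-ratio B-score plate-corrected deviation score at least 3 library SD below zero, with starting fluorescence score within 5 deviations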;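 note: channel opened by trigger with iodide after compound preincubation; score built on the fluorescence ratio of max minus min over baseline; more negative score means more quench and so TMEM16A activation or potentiation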
The depositor's hits bear a star.

For C(=C\c1ccccc1)/CSc1nc2ncccc2[nH]1 the results were TMEM16A inh inactive, Apaf1 inhib -8, DNA FID counter -1, UBC13 inh 0 and ANO1 activ inactive.
For CN(CC(=O)Nc1ccccc1Cl)C(=O)CN1C(=O)C2CC=CCC2C1=O (configuration not stated) the results were Apaf1 inhib -12, UBC13 inh -3 and ANO1 activ inactive.
`CCOc1ccccc1C(=O)N1c2ccccc2Sc2ccccc21` gave TMEM16A inh 100*, Apaf1 inhib 20, DNA FID counter -28, UBC13 inh -6 and ANO1 activ inactive.
For Cc1cc2nc3ccc(=[N+](C)C)cc-3sc2cc1N the results were DNA FID counter 104* and ANO1 activ inactive.
For O=C(Cc1ccccc1)NN1C(=O)C2C3C=CC(C3)C2C1=O (configuration not stated) the results were TMEM16A inh inactive, Apaf1 inhib 3, DNA FID counter -1, UBC13 inh -4 and ANO1 activ -38*.
`CC(=O)Nc1cc(OC(C)=O)c2nonc2c1OC(C)=O` gave TMEM16A inh inactive, Apaf1 inhib 98*, DNA FID counter 4, UBC13 inh -39 and ANO1 activ inactive.
COc1ccc(N(C)C(=O)C2CCCN2S(=O)(=O)c2cccc3nsnc23)cc1 (configuration not stated) was read as TMEM16A inh inactive, Apaf1 inhib -12, DNA FID counter -25, UBC13 inh 0 and ANO1 activ inactive.
For CC(C)=CCc1c(-c2ccc(O)cc2O)oc2c3c(cc(O)c2c1=O)OC(C)(C)C=C3 the results were TMEM16A inh 25*, Apaf1 inhib 10 and UBC13 inh 17.
Screening COc1ccc(-c2cn(-c3ccccc3)c3[n+]2CCS3)cc1 returned TMEM16A inh inactive, Apaf1 inhib 3, DNA FID counter 2, UBC13 inh 2 and ANO1 activ inactive.
For COc1ccc(OC)c(NC(=O)CSc2ccccc2)c1 the results were TMEM16A inh inactive, Apaf1 inhib 3, DNA FID counter -7, UBC13 inh 0 and ANO1 activ inactive.
O=C(CCCc1nc(-c2ccccc2)no1)Nc1cccnc1 was read as TMEM16A inh inactive, Apaf1 inhib 3, DNA FID counter 0, UBC13 inh -4 and ANO1 activ inactive.
C#CCOCCOCCOCCNc1nc(N2CCN(C(=O)Cn3cc(CCO)nn3)CC2)nc(N2CCN(C(=O)[C@H]([C@@H](C)O)n3cc(CCCCN)nn3)CC2)n1 was read as TMEM16A inh inactive, Apaf1 inhib -28, DNA FID counter -7, UBC13 inh 5 and ANO1 activ inactive.
COc1ccc([C@H]2CC(=O)C=C(c3ccc(-c4ccccc4)c(F)c3)C2)cc1OC was read as Apaf1 inhib 5, UBC13 inh 5 and ANO1 activ -6.2*.
CCCCC[n+]1cccc2c3ccccc3ccc21 was read as TMEM16A inh inactive, Apaf1 inhib 5, DNA FID counter 19, UBC13 inh -1 and ANO1 activ inactive.
O=C(CCCCCN1C(=O)[C@@H]2Cc3ccccc3CN2C1=O)Nc1cccc(F)c1 was read as TMEM16A inh 25*, Apaf1 inhib 9, DNA FID counter -44, UBC13 inh 5 and ANO1 activ inactive.
Screening CC(C)CCNC(=S)Nc1ccc([N+](=O)[O-])cc1 returned TMEM16A inh 100*, Apaf1 inhib -15, DNA FID counter 10, UBC13 inh 14 and ANO1 activ inactive.
For CC(=O)c1c(COC(=O)c2cccnc2)nc2ccccc2[n+]1[O-] the results were TMEM16A inh inactive, Apaf1 inhib -4, DNA FID counter 0, UBC13 inh -10 and ANO1 activ -8.8*.
For COc1ccccc1C1CC(c2ccc(NS(C)(=O)=O)cc2)=NN1S(=O)(=O)c1ccccc1 (configuration not stated) the results were TMEM16A inh inactive, Apaf1 inhib 0, DNA FID counter -31, UBC13 inh -7 and ANO1 activ inactive.
Screening Cc1ccc(C(=O)NCC(=O)NCC(c2ccco2)N2CCCCC2)cc1C (configuration not stated) returned Apaf1 inhib 6, UBC13 inh -1 and ANO1 activ inactive.
Screening CN(C(=O)Nc1ccc(C(C)(C)C)cc1)C1CCCCC1 returned TMEM16A inh inactive, Apaf1 inhib -29, DNA FID counter -1, UBC13 inh 2 and ANO1 activ inactive.
